In ChEMBL document CHEMBL4665627 (Eur J Med Chem, 2019):
≈ marks a conversion by molar mass, not a printed value.

Legend:
Format in all cases: functional
[1] = system: Acinetobacter baumannii; assay: Antibacterial activity against Acinetobacter baumannii assessed as inhibition of bacterial growth after 24 hrs by CLSI protocol based two fold serial dilution method
In short: (§1)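 Two-fold serial broth dilution in 96-well plates following CLSI; MIC (mM) taken as the lowest concentration giving complete growth inhibition; MIC values from three independent experiments.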

[2] = system: Staphylococcus aureus; assay: Antibacterial activity against Staphylococcus aureus assessed as inhibition of bacterial growth after 24 hrs by CLSI protocol based two fold serial dilution method; in short: as §1
[3] = system: Staphylococcus aureus; assay: Antibacterial activity against methicillin-resistant Staphylococcus aureus N315 assessed as inhibition of bacterial growth after 24 hrs by CLSI protocol based two fold serial dilution method
[4] = system: Staphylococcus aureus; assay: Antibacterial activity against Staphylococcus aureus ATCC 25923 assessed as inhibition of bacterial growth after 24 hrs by CLSI protocol based two fold serial dilution method; in short: as §1
[5] = system: Klebsiella pneumoniae; assay: Antibacterial activity against Klebsiella pneumoniae assessed as inhibition of bacterial growth after 24 hrs by CLSI protocol based two fold serial dilution method; in short: as §1
[6] = system: Candida parapsilosis; assay: Antifungal activity against Candida parapsilosis ATCC 22019 assessed as inhibition of fungal growth after 24 hrs by CLSI protocol based two fold serial dilution method; conditions: Lodderomyces parapsilosis; in short: as §1
[7] = system: Escherichia coli; assay: Antibacterial activity against Escherichia coli assessed as inhibition of bacterial growth after 24 hrs by CLSI protocol based two fold serial dilution method; in short: as §1
[8] = system: Candida albicans; assay: Antifungal activity against Candida albicans assessed as inhibition of fungal growth after 24 hrs by CLSI protocol based two fold serial dilution method; in short: as §1
[9] = system: Aspergillus fumigatus; assay: Antifungal activity against Aspergillus fumigatus assessed as inhibition of fungal growth after 24 hrs by CLSI protocol based two fold serial dilution method; in short: as §1
[10] = system: Pseudomonas aeruginosa; assay: Antibacterial activity against Pseudomonas aeruginosa assessed as inhibition of bacterial growth after 24 hrs by CLSI protocol based two fold serial dilution method; in short: as §1
[11] = system: Pseudomonas aeruginosa; assay: Antibacterial activity against Pseudomonas aeruginosa ATCC 27853 assessed as inhibition of bacterial growth after 24 hrs by CLSI protocol based two fold serial dilution method; in short: as §1
[12] = system: Staphylococcus aureus; assay: Antibacterial activity against Staphylococcus aureus ATCC 29213 assessed as inhibition of bacterial growth after 24 hrs by CLSI protocol based two fold serial dilution method
[13] = system: Candida tropicalis; assay: Antifungal activity against Candida tropicalis assessed as inhibition of fungal growth after 24 hrs by CLSI protocol based two fold serial dilution method; in short: as §1
[14] = system: Candida albicans; assay: Antifungal activity against Candida albicans ATCC 90023 assessed as inhibition of fungal growth after 24 hrs by CLSI protocol based two fold serial dilution method; in short: as §1
[15] = system: Enterococcus faecalis; assay: Antibacterial activity against Enterococcus faecalis assessed as inhibition of bacterial growth after 24 hrs by CLSI protocol based two fold serial dilution method; in short: as §1
[16] = system: Escherichia coli; assay: Antibacterial activity against Escherichia coli ATCC 25922 assessed as inhibition of bacterial growth after 24 hrs by CLSI protocol based two fold serial dilution method; in short: as §1

Structure (SMILES)	MIC [1]	MIC [2]	MIC [3]	MIC [4]	MIC [5]	MIC [6]	MIC [7]	MIC [8]	MIC [9]	MIC [10]	MIC [11]	MIC [12]	MIC [13]	MIC [14]	MIC [15]	MIC [16]
CCCCCCCCCCN1CCN(c2cc3c(cc2F)c(=O)c(-c2csc(N)n2)cn3CC)CC1	249 µM (≈ 128 µg/mL)	499 µM (≈ 256 µg/mL)	997 µM (≈ 512 µg/mL)	499 µM (≈ 256 µg/mL)	499 µM (≈ 256 µg/mL)	249 µM (≈ 128 µg/mL)	499 µM (≈ 256 µg/mL)	997 µM (≈ 512 µg/mL)	125 µM (≈ 64.2 µg/mL)	499 µM (≈ 256 µg/mL)	249 µM (≈ 128 µg/mL)	997 µM (≈ 512 µg/mL)	499 µM (≈ 256 µg/mL)	997 µM (≈ 512 µg/mL)	499 µM (≈ 256 µg/mL)	499 µM (≈ 256 µg/mL)
CCn1cc(-c2csc(N)n2)c(=O)c2cc(F)c(N3CCN(CC(C)=O)CC3)cc21	298 µM (≈ 128 µg/mL)	37 µM (≈ 15.9 µg/mL)	298 µM (≈ 128 µg/mL)	19 µM (≈ 8.16 µg/mL)	37 µM (≈ 15.9 µg/mL)	298 µM (≈ 128 µg/mL)	597 µM (≈ 256 µg/mL)	597 µM (≈ 256 µg/mL)	597 µM (≈ 256 µg/mL)	597 µM (≈ 256 µg/mL)	149 µM (≈ 64 µg/mL)	298 µM (≈ 128 µg/mL)	298 µM (≈ 128 µg/mL)	37 µM (≈ 15.9 µg/mL)	149 µM (≈ 64 µg/mL)	298 µM (≈ 128 µg/mL)
CCn1cc(-c2csc(N)n2)c(=O)c2cc(F)c(N3CCNCC3)cc21	343 µM (≈ 128 µg/mL)	86 µM (≈ 32.1 µg/mL)	171 µM (≈ 63.9 µg/mL)	171 µM (≈ 63.9 µg/mL)	171 µM (≈ 63.9 µg/mL)	343 µM (≈ 128 µg/mL)	171 µM (≈ 63.9 µg/mL)	171 µM (≈ 63.9 µg/mL)	343 µM (≈ 128 µg/mL)	21 µM (≈ 7.84 µg/mL)	343 µM (≈ 128 µg/mL)	343 µM (≈ 128 µg/mL)	685 µM (≈ 256 µg/mL)	171 µM (≈ 63.9 µg/mL)	171 µM (≈ 63.9 µg/mL)	343 µM (≈ 128 µg/mL)
CCN1CCN(c2cc3c(cc2F)c(=O)c(-c2csc(N)n2)cn3CC)CC1	319 µM (≈ 128 µg/mL)	319 µM (≈ 128 µg/mL)	319 µM (≈ 128 µg/mL)	80 µM (≈ 32.1 µg/mL)	160 µM (≈ 64.2 µg/mL)	80 µM (≈ 32.1 µg/mL)	319 µM (≈ 128 µg/mL)	319 µM (≈ 128 µg/mL)	160 µM (≈ 64.2 µg/mL)	319 µM (≈ 128 µg/mL)	160 µM (≈ 64.2 µg/mL)	638 µM (≈ 256 µg/mL)	40 µM (≈ 16.1 µg/mL)	319 µM (≈ 128 µg/mL)	319 µM (≈ 128 µg/mL)	160 µM (≈ 64.2 µg/mL)
